Usually IC50 stands for the concentration at which inhibition is half-maximal. Low values mean higher potency, high ones lower potency.

Consider 5 compounds from ChEMBL document CHEMBL1144084, “Semisynthesis and cytotoxicity of styryl-lactone derivatives” (J Nat Prod, 1999).

Assay [1] has as its system L1210. Description: Cytotoxicity against mouse L1210 cells after 48 hrs by MTT assay. It counts as functional, cell-based. Particulars: L1210, 48 h. The essentials: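 Cells grown in RPMI 1640 with 10% fetal calf serum, 2 mM L-glutamine, penicillin/streptomycin and 10 mM Hepes (pH 7.4), exposed 48 h to graded drug concentrations. Read-out by microculture tetrazolium assay. IC50 is the concentration lowering optical density by 50% relative to untreated controls.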

Assay [2] deals with L1210. Description: Cell cycle arrest in mouse L1210 cells by accumulation at G2M phase after 21 hrs relative to control. It counts as functional. The essentials:
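L-1210 cells incubated 21 h at 37 °C with various drug concentrations, fixed in 70% EtOH (v/v), washed, then stained 30 min at 20 °C in PBS with 100 µg/mL RNAse and 25 µg/mL propidium iodide. Value is percentage of cells accumulated in G2 + M phase after 21 h versus untreated control.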

Molecules are shown by their SMILES. Converted amounts (≈) assume the structure as drawn. The source made the active and inactive calls. No cut-off for these calls is given here.

In the case of `CO[C@H]1[C@@H](O)[C@H](O)[C@@H](c2ccccc2)OC(=O)C[C@H]1OC`, in assay [1], half-maximal inhibition (IC50) required 5.2 µg/mL (≈ 17.5 µM). Further, the result in assay [2] was inactive.
The corresponding values for `O=C1C[C@@H](Cl)[C@@H]2O[C@H](c3ccccc3)[C@@H](O)[C@@H]2O1` are 3.7 µg/mL (≈ 13.8 µM) and 35%.
In assay [1], `O=C1C=C[C@@H]2O[C@H](c3ccc([N+](=O)[O-])cc3)[C@@H](O)[C@@H]2O1` gave an IC50 of 3.2 µg/mL (≈ 11.5 µM). In assay [2], this compound returned an Activity of 35%.
The matching figures for `O=C1C=C[C@@H]2O[C@H](c3ccccc3)[C@@H](O)[C@@H]2O1` [ALTHOLACTONE]: 2.9 µg/mL (≈ 12.5 µM) and 35%.
`O=C1C=C[C@@H]2O[C@H](c3c([N+](=O)[O-])cccc3[N+](=O)[O-])[C@@H](O)[C@@H]2O1` displayed a half-maximal inhibitory concentration (IC50) in assay [1] of 5 µg/mL (≈ 15.5 µM). Also, in assay [2], the outcome was inactive.
